Data published in ChEMBL document CHEMBL1142076, “Expression of immunomodulatory genes in human monocytes induced by voriconazole in the presence of Aspergillus fumigatus” (2007).
Active and inactive are the calls of the source. No cut-off for these calls is given here.

Tests used:
[1] = test system: THP-1; test: Decrease in MIP1-beta production in THP1 cells stimulated with Aspergillus fumigatus hyphae at 0.1 ug/ml after 6 hrs; assay type: functional, cell-based; conditions: Homo sapiens
In short: (§1)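 PMA-primed THP-1 cells (1 × 10^6/ml) incubated 6 h at 37°C with hyphal fragments (E:T 10:1) with or without 0.1 μg/ml VRC. Supernatant IL-1β, TNF-α, IL-12, MCP-1 and MIP-1β measured by sandwich ELISA in duplicate at 450/540 nm. Five independent experiments, means ± SEM; ANOVA with Dunnett's test against untreated cells.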

[2] = test system: THP-1; test: Effect on IL11 gene expression in THP1 cells treated with Aspergillus fumigatus hyphae after 6 hrs by cDNA array hybridization; assay type: functional, Homo sapiens
In short: (§2)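 THP-1 cells primed with 10 ng/ml PMA for 6 h, rested 22 h, then exposed 6 h at 37°C to sonicated, nonviable AF 4215 hyphal fragments (E:T 10:1) with or without 0.1 μg/ml VRC. Total RNA (4 μg) reverse-transcribed to biotin-labelled cDNA and hybridised to a 96-gene inflammatory cytokine/receptor nylon array. Chemiluminescent read-out normalised to GAPDH; fold change against untreated cells; >2.5-fold counted significant; three independent arrays.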

[3] = test system: Aspergillus fumigatus; test: Antifungal activity against Aspergillus fumigatus hyphae assessed as hyphal damage at 0.1 ug/ml after 6 hrs by XTT assay; assay type: functional
In short: (§3)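 A. fumigatus AF 4215 hyphae grown 16 h at 37°C in yeast nitrogen base with 2% glucose, then medium changed to RPMI 1640 + 10% heat-inactivated FCS. PMA-induced THP-1 cells added at E:T 10:1, VRC at 0.1 μg/ml, or both, 6 h at 37°C, 5% CO2. THP-1 lysed with water. XTT 0.25 mg/ml plus coenzyme Q0 40 μg/ml, 1 h. OD 450/690 nm; damage = (1 − X/C)×100 against hyphae-only wells; duplicates.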

[4] = test system: THP-1; test: Effect on IL12B gene expression in THP1 cells treated with Aspergillus fumigatus hyphae after 6 hrs by cDNA array hybridization; assay type: functional, Homo sapiens; in short: as §2
[5] = test system: THP-1; test: Effect on CCL11 gene expression in THP1 cells treated with Aspergillus fumigatus hyphae after 6 hrs by cDNA array hybridization relative to control; assay type: functional, Homo sapiens; in short: as §2
[6] = test system: THP-1; test: Increase in IL1-beta production in THP1 cells stimulated with Aspergillus fumigatus hyphae at 0.1 ug/ml after 6 hrs; assay type: functional, cell-based; conditions: Homo sapiens; in short: as §1
[7] = test system: THP-1; test: Effect on CCL2 gene expression in THP1 cells treated with Aspergillus fumigatus hyphae after 6 hrs by cDNA array hybridization relative to control; assay type: functional, Homo sapiens; in short: as §2
[8] = test system: THP-1; test: Effect on TNFA gene expression in THP1 cells treated with Aspergillus fumigatus hyphae after 6 hrs by cDNA array hybridization; assay type: functional, Homo sapiens; in short: as §2
[9] = test system: THP-1; test: Effect on CCL4 gene expression in THP1 cells treated with Aspergillus fumigatus hyphae after 6 hrs by cDNA array hybridization relative to control; assay type: functional, Homo sapiens; in short: as §2
[10] = test system: THP-1; test: Effect on IL12A gene expression in THP1 cells treated with Aspergillus fumigatus hyphae after 6 hrs by cDNA array hybridization; assay type: functional, Homo sapiens; in short: as §2
[11] = test system: THP-1; test: Effect on TGFB1 gene expression in THP1 cells treated with Aspergillus fumigatus hyphae after 6 hrs by cDNA array hybridization; assay type: functional, Homo sapiens; in short: as §2
[12] = test system: THP-1; test: Effect on CCL20 gene expression in THP1 cells treated with Aspergillus fumigatus hyphae after 6 hrs by cDNA array hybridization relative to control; assay type: functional, Homo sapiens; in short: as §2
[13] = test system: THP-1; test: Effect on IL1R1 gene expression in THP1 cells treated with Aspergillus fumigatus hyphae after 6 hrs by cDNA array hybridization; assay type: functional, Homo sapiens; in short: as §2
[14] = test system: THP-1; test: Effect on CCL2 gene expression in THP1 cells treated with Aspergillus fumigatus hyphae by RT-PCR; assay type: functional, Homo sapiens
In short: (§4)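 THP-1 cells PMA-primed and exposed to hyphal fragments (E:T 10:1) with or without 0.1 μg/ml VRC. One-step RT-PCR on 0.5 μg total RNA with M-MuLV: 48°C 30 min, then 30 cycles of 94°C 15 s, 53°C 30 s, 72°C 1 min. Products run on 1.5% agarose and quantified by densitometry after normalisation to an internal control; three independent experiments.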

[15] = test system: THP-1; test: Effect on IL16 gene expression in THP1 cells treated with Aspergillus fumigatus hyphae after 6 hrs by cDNA array hybridization; assay type: functional, Homo sapiens; in short: as §2
[16] = test system: THP-1; test: Effect on CCL15 gene expression in THP1 cells treated with Aspergillus fumigatus hyphae after 6 hrs by cDNA array hybridization relative to control; assay type: functional, Homo sapiens; in short: as §2
[17] = test system: THP-1; test: Effect on CXCL6 gene expression in THP1 cells treated with Aspergillus fumigatus hyphae after 6 hrs by cDNA array hybridization relative to control; assay type: functional, Homo sapiens; in short: as §2
[18] = test system: CCL16 (Homo sapiens); test: Effect on CCL16 gene expression in THP1 cells treated with Aspergillus fumigatus hyphae after 6 hrs by cDNA array hybridization relative to control
[19] = test system: THP-1; test: Increase in TNFalpha production in THP1 cells stimulated with Aspergillus fumigatus hyphae at 0.1 ug/ml after 6 hrs; assay type: functional, cell-based; conditions: Homo sapiens; in short: as §1
[20] = test system: THP-1; test: Effect on CCL4 gene expression in THP1 cells treated with Aspergillus fumigatus hyphae by RT-PCR; assay type: functional, Homo sapiens; in short: as §4
[21] = test system: THP-1; test: Effect on CXCL13 gene expression in THP1 cells treated with Aspergillus fumigatus hyphae after 6 hrs by cDNA array hybridization relative to control; assay type: functional, Homo sapiens; in short: as §2
[22] = test system: THP-1; test: Effect on CCL7 gene expression in THP1 cells treated with Aspergillus fumigatus hyphae after 6 hrs by cDNA array hybridization relative to control; assay type: functional, Homo sapiens; in short: as §2
[23] = test system: THP-1; test: Increase in IL12 production in THP1 cells stimulated with Aspergillus fumigatus hyphae at 0.1 ug/ml after 6 hrs; assay type: functional, cell-based; conditions: Homo sapiens; in short: as §1
[24] = test system: THP-1; test: Effect on CCL21 gene expression in THP1 cells treated with Aspergillus fumigatus hyphae after 6 hrs by cDNA array hybridization relative to control; assay type: functional, Homo sapiens; in short: as §2
[25] = test system: Aspergillus fumigatus; test: Antifungal activity against Aspergillus fumigatus hyphae incubated with THP1 cells assessed as hyphal damage at 0.1 ug/ml after 6 hrs by XTT assay; assay type: functional, THP-1; in short: as §3
[26] = test system: THP-1; test: Effect on CCL3 gene expression in THP1 cells treated with Aspergillus fumigatus hyphae after 6 hrs by cDNA array hybridization relative to control; assay type: functional, Homo sapiens; in short: as §2
[27] = test system: THP-1; test: Decrease in MCP1 production in THP1 cells stimulated with Aspergillus fumigatus hyphae at 0.1 ug/ml after 6 hrs; assay type: functional, cell-based; conditions: Homo sapiens; in short: as §1
[28] = test system: THP-1; test: Effect on IFN-gamma gene expression in THP1 cells treated with Aspergillus fumigatus hyphae after 6 hrs by cDNA array hybridization; assay type: functional, Homo sapiens; in short: as §2
[29] = test system: THP-1; test: Effect on TNFA gene expression in THP1 cells treated with Aspergillus fumigatus hyphae by RT-PCR; assay type: functional, Homo sapiens; in short: as §4
[30] = test system: THP-1; test: Effect on CCL5 gene expression in THP1 cells treated with Aspergillus fumigatus hyphae after 6 hrs by cDNA array hybridization relative to control; assay type: functional, Homo sapiens; in short: as §2

C[C@@H](c1ncncc1F)[C@](O)(Cn1cncn1)c1ccc(F)cc1F [VORICONAZOLE]
Activity [1]: Active
Fold change [2]: 6.4
Activity [3]: 26.77%
Fold change [4]: -6
Fold change [5]: 2.5
Activity [6]: Active
Fold change [7]: -2.4
Fold change [8]: 3.1
Fold change [9]: 5.2
Fold change [10]: -3.3
Fold change [11]: 5.9
Fold change [12]: -2.5
Fold change [13]: 6.3
Fold change [14]: -3
Fold change [15]: -7.7
Fold change [16]: 10.1
Fold change [17]: 3.5
Fold change [18]: 0.04
Activity [19]: Active
Fold change [20]: 4
Fold change [21]: 7
Fold change [22]: 11.3
Activity [23]: Active
Fold change [24]: -2.6
Activity [25]: 42.11%
Fold change [26]: 19.3
Activity [27]: Active
Fold change [28]: 3.3
Fold change [29]: 2.6
Fold change [30]: 17.7
